# Source: ChEMBL document CHEMBL1125492, “The calanolides, a novel HIV-inhibitory class of coumarin derivatives from the tropical rainforest tree, Calophyllum lanigerum” (J Med Chem, 1992)
# Assays:
# [1] = system: CEM-SS; assay: Maximum protection of human T-lymphoblastic cells(CEM-SS) from cytopathic effects of HIV-1 by the compound; assay type: functional
# Method in brief: (§1)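 CEM-SS cells kept in phenol-red-free RPMI 1640 with 5% fetal bovine serum, 2 mM L-glutamine and 50 μg/mL gentamicin, seeded at 2.0×10^5 cells/mL. Infected with HIV-1 RF (HTLV-III_RF) or left uninfected. Compound dissolved in DMSO, diluted in medium (final DMSO ≤1%), tested over <0.1 to >10 μM. Incubated 6 days at 37 °C, 5% CO2. Viability read by XTT-tetrazolium; quadruplicate infected wells, duplicate uninfected wells.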
# [2] = system: CEM-SS; assay: Concentration inhibiting HIV-1 induced cytopathic effects in human T-lymphoblastic cells(CEM-SS) and essentially halted HIV-1 replication.; assay type: functional, cell-based; method in brief: as §1
# [3] = system: CEM-SS; assay: Potency to inhibit HIV-1 induced cytopathic effects in human T-lymphoblastic cells(CEM-SS) and essentially halted HIV-1 replication.; assay type: functional, cell-based; method in brief: as §1
# [4] = system: CEM-SS; assay: Inhibition of HIV-1 replication in CEM-SS human lymphoblastoid cells in vitro; assay type: functional, cell-based
# Method in brief: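 CEM-SS cells infected with HIV-1 RF and treated with a concentration range for 6 days at 37 °C, 5% CO2 (final DMSO ≤1%). Cell-free supernatant assayed for viral reverse transcriptase activity, p24 antigen and syncytium-forming units. Values expressed as percent of infected, untreated controls; each point is the mean of at least quadruplicate determinations.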
# [5] = system: CEM-SS cells (Homo sapiens); assay: Cytotoxicity against CEM-SS cells
# [6] = Apparent in vitro therapeutic induces(TI) of the compound; assay type: ADME
SMILES,Max protection [1] [%],IC50 [2] [µM],EC50 [3] [µM],EC50 [4] [µM],IC50 [5] [µM],Therapeutic indices [6] [TI]
CCCc1cc(=O)oc2c3c(c4c(c12)OC(C)(C)C=C4)O[C@H](C)[C@H](C)[C@@H]3O [CALANOLIDE C],30,30,,,,
CCCc1cc(=O)oc2c3c(c4c(c12)OC(C)(C)C=C4)O[C@H](C)[C@@H](C)[C@@H]3OC,,21,,,,
CCCc1cc(=O)oc2c3c(c4c(c12)OC(C)(C)C=C4)O[C@H](C)[C@@H](C)[C@@H]3O [CALANOLIDE A],100,20,0.1,0.08,16,200
CCCC1CC(=O)Oc2c(C(=O)C(C)C(C)O)c(O)c3c(c21)OC(C)(C)C=C3 (stereo unspecified) [CALANOLIDE E2],,25,,,,
CCCc1cc(=O)oc2c3c(c4c(c12)OC(C)(C)C=C4)O[C@H](C)[C@@H](C)[C@H]3O [(+)-CALANOLIDE B],100,15,0.4,,,37
CCCc1cc(=O)oc2c3c(c4c(c12)OC(C)(C)C=C4)O[C@H](C)[C@H](C)C3=O,,27,,,,
CCCc1cc(=O)oc2c3c(c4c(c12)OC(C)(C)C=C4)O[C@H](C)[C@@H](C)[C@H]3OC,35,19,,,,
CCCc1cc(=O)oc2c3c(c4c(c12)OC(C)(C)C=C4)O[C@H](C)[C@@H](C)[C@@H]3OC(C)=O,100,13,2.7,,,5
